For data set [1], the system named is Mus musculus. Put plainly: Toxicity in Foxn1nu/Foxn1+ mouse xenografted with human GFP-fused MDA-MB-231 cells assessed as reduction in body weight at 10 mg/kg, ip administered 3 times per week for 28 days relative to control. Type of data set: organism-based. The following applies: in vivo, 672 h. The method in brief: (§1)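 Athymic nude Foxn1nu/Foxn1+ mice given orthotopic MDA-MB-231/GFP implants. Once tumors were palpable (5-day latency), mice received 10 mg/kg ip three times weekly for 28 days; controls got vehicle. Tumor volume tracked by caliper, giving percent growth inhibition at study end. Body weight checked at each dose and toxicity signs observed.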

For data set [2], the system named is MDA-MB-231. Briefly: Antitumor activity against human GFP-fused MDA-MB-231 cells xenografted in Foxn1nu/Foxn1+ mouse assessed as tumor growth inhibition at 10 mg/kg, ip administered 3 times per week for 28 days relative to control. Type of data set: functional. Particulars: MDA-MB-231, ip, 672 h, read-out: TGI. The method in brief: as §1
Data set [3] addresses T1, Dual specificity mitogen-activated protein kinase kinase; MEK1/2 (Homo sapiens) (UniProt P36507+Q02750). Put plainly: Inhibition of MEK in human MDA-MB-231 cell lysate assessed as reduction in MAPK phosphorylation at 1.5 to 4 uM after 72 hrs by Western blot analysis. In short, it runs like this:
(§2)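 MDA-MB-231 cells treated with two doses or vehicle, then lysed. Western blot of phosphorylated MEK, ERK (MAPK) and MSK, each compared with vehicle control.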

The test system of data set [4] is MDA-MB-231. Put plainly: Antimigratory activity against human MDA-MB-231 cells after 24 hrs by scratch wound-healing assay. Type of data set: functional, cell-based.
Data set [5] deals with T1, Dual specificity mitogen-activated protein kinase kinase; MEK1/2 (Homo sapiens). Put plainly: Inhibition of MEK in human MDA-MB-231 cell lysate assessed as reduction in MSK phosphorylation at 1.5 to 4 uM after 72 hrs by Western blot analysis. The method in brief:
as §2

Data set [6] deals with MDA-MB-231. Put plainly: Cytotoxicity against human MDA-MB-231 cells at 10 uM after 24 hrs by LDH release assay relative to control. Type of data set: functional.
Data set [7] relates to BT-474. Briefly: Antiproliferative activity against human BT474 cells after 72 hrs by MTT assay. Type of data set: functional, cell-based. The following applies: BT-474, 72 h. The method in brief:
(§3)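 Six human breast carcinoma lines of differing molecular and phenotypic character were each exposed to a range of concentrations for 72 h. Proliferation was read by MTT. Results are given as mean percent viability, with IC₅₀ ± SEM calculated per cell line.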

Data set [8] concerns MCF7. Briefly: Antiproliferative activity against human MCF7 cells after 72 hrs by MTT assay. Format: functional, cell-based. The following applies: MCF7, 72 h. In short, it runs like this:
as §3

Data set [9] has as its system MDA-MB-231. Briefly: Antiinvasive activity against human MDA-MB-231 cells at 5 uM after 24 hrs by cell invasion assay relative to control. Format: functional. In short, it runs like this: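 MDA-MB-231 cells were plated in CultreCoat coated-insert invasion chambers and treated at four concentrations or with vehicle. At 24 h post-plating, non-invading cell density on the upper surface was assessed by microscopy. Percent invasion inhibition relative to vehicle was calculated, and IC₅₀ was derived from the dose-response.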

Data set [10] concerns T47D. Briefly: Antiproliferative activity against human T47D cells after 72 hrs by MTT assay. Format: functional, cell-based. In short, it runs like this:
as §3

For data set [11], the system named is MCF-10A. Put plainly: Cytotoxicity against human MCF10A cells at 1 to 20 uM by MTT assay. Format: cell-based. The method in brief: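 Immortalized, non-tumorigenic MCF-10A mammary epithelial cells were treated at several concentrations (1-20 μM). Mean percent viability was compared with the matching vehicle control-treated group.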
For data set [12], the system named is MDA-MB-231. Put plainly: Cytotoxicity against human MDA-MB-231 cells at 10 uM after 24 hrs by LDH release assay (reference value: 100%). Format: functional. In short, it runs like this:
(§4)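 MDA-MB-231 cells were treated at four concentrations. LDH released into the culture medium through damaged plasma membranes was measured with a commercial LDH cytotoxicity kit and expressed as percent cytotoxicity.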

Data set [13] deals with MDA-MB-231. Put plainly: Antiinvasive activity against human MDA-MB-231 cells after 24 hrs by cell invasion assay. Format: functional, cell-based. Particulars: MDA-MB-231, 24 h. The method in brief: (§5)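 Invasion of MDA-MB-231 cells through extracellular matrix coating in a CultreCoat chamber, four doses, 24 h after plating. Non-invaded cells on the upper surface imaged by microscopy. Percent invasion read against vehicle control; IC50 taken from the dose-response curve.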

The subject of data set [14] is MDA-MB-231. Briefly: Cytotoxicity against human MDA-MB-231 cells at 2.5 uM after 24 hrs by LDH release assay (reference value: 100%). Format: functional. In short, it runs like this:
as §4

In data set [15] the test system is MDA-MB-468. Briefly: Antiproliferative activity against human MDA-MB-468 cells after 72 hrs by MTT assay. The following applies: MDA-MB-468, 72 h. Type of data set: functional, cell-based. The method in brief: as §3
Data set [16] relates to MDA-MB-231. Put plainly: Antiproliferative activity against human MDA-MB-231 cells after 72 hrs by MTT assay. Format: functional, cell-based. Particulars: MDA-MB-231, 72 h. The method in brief:
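MDA-MB-231 triple-negative breast cancer cells were exposed to a range of concentrations for 72 h. Proliferation was read by MTT. Results are given as mean percent viability versus concentration, with IC₅₀ ± SEM calculated from the curve.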

In data set [17] the test system is MDA-MB-231. Put plainly: Cytotoxicity against human MDA-MB-231 cells at 5 uM after 24 hrs by LDH release assay (reference value: 100%). Format: functional. The method in brief:
as §4

The target in data set [18] is T1, Dual specificity mitogen-activated protein kinase kinase; MEK1/2 (Homo sapiens). Briefly: Inhibition of MEK phosphorylation in human MDA-MB-231 cell lysate at 1.5 to 4 uM after 72 hrs by Western blot analysis. The method in brief: as §2
The test system of data set [19] is MDA-MB-231. Briefly: Cytotoxicity against human MDA-MB-231 cells at 1.25 uM after 24 hrs by LDH release assay (reference value: 100%). Format: functional. The method in brief:
as §4

The test system of data set [20] is SK-BR-3. Put plainly: Antiproliferative activity against human SKBR3 cells after 72 hrs by MTT assay. Format: functional, cell-based. Particulars: SK-BR-3, 72 h. The method in brief:
as §3

Data set [21] concerns MDA-MB-231. Briefly: Cytotoxicity against human MDA-MB-231 cells at 100 uM after 24 hrs by LDH release assay (reference value: 100%). Format: functional. The method in brief:
(§6)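 LDH release kit on MDA-MB-231 cells at four doses. LDH in the culture medium used as the marker of plasma membrane damage, expressed as percent cytotoxicity.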

In data set [22] the test system is MDA-MB-231. Briefly: Cytotoxicity against human MDA-MB-231 cells at 75 uM after 24 hrs by LDH release assay (reference value: 100%). Type of data set: functional. The method in brief: as §6
Data set [23] deals with MDA-MB-231. Briefly: Cytotoxicity against human MDA-MB-231 cells at 25 uM after 24 hrs by LDH release assay (reference value: 100%). Type of data set: functional. In short, it runs like this:
as §6

Data set [24] deals with MDA-MB-231. Put plainly: Cytotoxicity against human MDA-MB-231 cells at 100 uM after 24 hrs by LDH release assay relative to control. Type of data set: functional. The method in brief:
as §6

The subject of data set [25] is MDA-MB-231. Put plainly: Antiinvasive activity against human MDA-MB-231 cells at 80 uM after 24 hrs by cell invasion assay relative to control. Format: functional. In short, it runs like this: as §5
In data set [26] the test system is MDA-MB-231. Put plainly: Cytotoxicity against human MDA-MB-231 cells at 50 uM after 24 hrs by LDH release assay (reference value: 100%). Format: functional. In short, it runs like this:
as §6

The test system of data set [27] is MDA-MB-231. Briefly: Antimigratory activity against human MDA-MB-231 cells at 10 to 80 uM after 24 hrs by scratch wound-healing assay. Format: functional, cell-based.

Calls of active or inactive are those of the source. No cut-off for these calls is given here. Bounds are passed on as bounds.

T1 sequence (P36507 whole entry, looked up): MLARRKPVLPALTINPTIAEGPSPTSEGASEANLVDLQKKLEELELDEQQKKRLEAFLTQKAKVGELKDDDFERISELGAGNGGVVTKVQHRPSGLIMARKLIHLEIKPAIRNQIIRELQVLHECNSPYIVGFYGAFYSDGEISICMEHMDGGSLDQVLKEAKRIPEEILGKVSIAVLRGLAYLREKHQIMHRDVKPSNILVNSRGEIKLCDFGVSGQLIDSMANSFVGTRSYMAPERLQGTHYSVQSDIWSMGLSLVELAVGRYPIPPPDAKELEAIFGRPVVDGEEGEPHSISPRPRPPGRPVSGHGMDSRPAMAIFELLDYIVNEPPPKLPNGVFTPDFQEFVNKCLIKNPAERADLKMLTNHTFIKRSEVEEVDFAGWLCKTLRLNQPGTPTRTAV
T1 sequence (Q02750 whole entry, looked up): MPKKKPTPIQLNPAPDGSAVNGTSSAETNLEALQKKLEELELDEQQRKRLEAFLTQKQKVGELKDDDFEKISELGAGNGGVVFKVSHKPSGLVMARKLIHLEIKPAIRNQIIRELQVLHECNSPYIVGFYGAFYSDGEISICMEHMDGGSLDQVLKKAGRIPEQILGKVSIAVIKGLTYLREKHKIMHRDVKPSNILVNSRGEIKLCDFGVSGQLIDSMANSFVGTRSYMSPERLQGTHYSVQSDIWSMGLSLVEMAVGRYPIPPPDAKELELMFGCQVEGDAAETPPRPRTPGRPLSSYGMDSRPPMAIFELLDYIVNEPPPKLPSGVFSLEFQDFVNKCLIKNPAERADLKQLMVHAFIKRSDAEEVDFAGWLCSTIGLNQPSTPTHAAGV

Take `Cc1ccccc1NC(=S)N/N=C1\C[C@H]2[C@@H](CC[C@H]3C[C@@H](O)CC[C@@]32C)[C@@H]2C[C@@H]3O[C@]4(CC[C@@H](C)CO4)[C@@H](C)[C@@H]3[C@@]12C`: the Activity result was “Non-Toxic” in [1]; “Dose-dependent effect” in [4]; 5.9% in [6]; 92.4% in data set [9]; “Non-Toxic” in [11]; 5.94% in data set [12]. Further, the Activity is given as 1.27% in [14], 1.8% in data set [17] and 0.74% in data set [19]. The inhibition in vivo at 10 mg/kg in data set [2] is 78.1%. Moreover, the inhibition entry in data set [3], in data set [5] and in [18] was “Active” each time. Further, the IC50 in [4] (MDA-MB-231, 24 h) worked out at 2.5 µM; in [7], 2.6 µM; in [8] it was 2.1 µM; in [10], 3 µM; in data set [13] it was 2.2 µM; in data set [15], 2.4 µM. The figures for the IC50 in [16] and in data set [20] were 1.9 µM and 2.3 µM, respectively.

Consider `C[C@@H]1CC[C@@]2(OC1)O[C@H]1C[C@H]3[C@@H]4CC[C@H]5C[C@@H](O)CC[C@]5(C)[C@H]4CC(=O)[C@]3(C)[C@H]1[C@@H]2C`, for which the Activity result in data set [1] is reported as “Non-Toxic”; in data set [21] it was 27.8%; in data set [22] it was 10.3%; in data set [23], 0.04%; in [24] it was 27.8%; in data set [25], 86.2%. Besides, the Activity in [26] turned out to be 2.72%. In data set [2], the inhibition in vivo at 10 mg/kg is 57.4%. For the same molecule, the inhibition result in data set [3], in data set [5] and in data set [18] was “Active” in each case. Moreover, the IC50 in data set [7] is 38.2 µM; in [8], 31 µM; in data set [10], 36.6 µM; in data set [13] it was 37.1 µM; in [15] it was 35.2 µM; in data set [16], 28.7 µM. The same molecule registered an IC50 in data set [20] of 33.3 µM. Further, in [27], the outcome was Active.

As for `C[C@@H]1CC[C@@]2(OC1)O[C@H]1C[C@H]3[C@@H]4CC[C@H]5C[C@@H](O)CC[C@]5(C)[C@H]4C/C(=N\NC(=S)Nc4ccc(F)cc4)[C@]3(C)[C@H]1[C@@H]2C`, the IC50 worked out at 6.3 µM in data set [7]; 4 µM in data set [8]; 5.9 µM in data set [10]; 4.2 µM in data set [15]; 5 µM in data set [16]; 4.5 µM in data set [20].

In the case of `COc1ccccc1C(=O)O[C@H]1CC[C@@]2(C)[C@@H](CC[C@@H]3[C@@H]2CC(=O)[C@]2(C)[C@@H]4[C@H](C[C@@H]32)O[C@]2(CC[C@@H](C)CO2)[C@H]4C)C1`, the concentration for half-maximal inhibition (IC50) in data set [7], in data set [8], in data set [10], in data set [15], in data set [16] and in [20] was above 40 µM throughout.
